Experiments:
[1] = biological target: T1, Steroid 17-alpha-hydroxylase/17,20 lyase (Homo sapiens, UniProt P05093); experiment: Inhibition of human CYP17 expressed in Escherichia coli
T1 sequence (P05093 whole entry): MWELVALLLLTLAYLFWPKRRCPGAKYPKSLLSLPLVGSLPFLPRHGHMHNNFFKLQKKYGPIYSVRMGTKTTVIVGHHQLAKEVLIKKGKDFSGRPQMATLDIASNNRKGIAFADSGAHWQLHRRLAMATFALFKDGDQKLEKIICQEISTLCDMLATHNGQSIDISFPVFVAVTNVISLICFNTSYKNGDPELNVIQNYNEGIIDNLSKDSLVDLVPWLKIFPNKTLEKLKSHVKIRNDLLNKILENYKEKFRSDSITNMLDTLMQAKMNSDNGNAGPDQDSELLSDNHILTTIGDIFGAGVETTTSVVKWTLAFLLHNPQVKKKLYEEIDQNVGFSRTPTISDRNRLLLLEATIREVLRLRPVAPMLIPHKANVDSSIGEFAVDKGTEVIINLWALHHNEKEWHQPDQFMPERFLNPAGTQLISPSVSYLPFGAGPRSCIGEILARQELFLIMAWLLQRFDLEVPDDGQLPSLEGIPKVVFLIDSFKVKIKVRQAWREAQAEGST
Summary of the method: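 Enzyme source: 50 000 sediment of homogenized E. coli co-expressing human CYP17 and NADPH-P450 reductase. Substrate and product separated by HPLC with UV detection.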

[2] = biological target: T2, Cytochrome P450 11B1, mitochondrial (Homo sapiens, UniProt P15538); experiment: Inhibition of human CYP11B1 expressed in hamster fibroblast
T2 sequence (P15538 whole entry): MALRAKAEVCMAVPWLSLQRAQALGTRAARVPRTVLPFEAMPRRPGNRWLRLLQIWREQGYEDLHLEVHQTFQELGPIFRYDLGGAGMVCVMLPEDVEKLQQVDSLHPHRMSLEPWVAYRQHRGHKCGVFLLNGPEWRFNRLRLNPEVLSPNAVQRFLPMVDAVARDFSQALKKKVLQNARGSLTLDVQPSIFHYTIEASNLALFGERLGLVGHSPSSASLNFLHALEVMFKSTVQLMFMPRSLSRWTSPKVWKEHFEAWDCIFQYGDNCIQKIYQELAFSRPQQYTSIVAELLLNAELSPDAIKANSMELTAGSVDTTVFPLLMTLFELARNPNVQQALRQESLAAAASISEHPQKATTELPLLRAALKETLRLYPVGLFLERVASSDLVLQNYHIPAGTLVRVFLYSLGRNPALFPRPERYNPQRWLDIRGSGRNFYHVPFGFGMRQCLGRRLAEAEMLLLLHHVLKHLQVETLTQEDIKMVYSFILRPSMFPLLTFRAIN
Summary of the method: (§1)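 V79 MZh hamster fibroblasts expressing human CYP11B1 or CYP11B2 incubated with [14C]11-deoxycorticosterone substrate at 100 nM and inhibitor at varied concentrations. Product formation monitored by HPTLC with phosphoimager. IC50 from mean of at least three tests; SD within 5%.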

[3] = biological target: T3, Cytochrome P450 11B2, mitochondrial (Homo sapiens, UniProt P19099); experiment: Inhibition of human CYP11B2 expressed in hamster fibroblast; summary of the method: as §1
T3 sequence (P19099 whole entry): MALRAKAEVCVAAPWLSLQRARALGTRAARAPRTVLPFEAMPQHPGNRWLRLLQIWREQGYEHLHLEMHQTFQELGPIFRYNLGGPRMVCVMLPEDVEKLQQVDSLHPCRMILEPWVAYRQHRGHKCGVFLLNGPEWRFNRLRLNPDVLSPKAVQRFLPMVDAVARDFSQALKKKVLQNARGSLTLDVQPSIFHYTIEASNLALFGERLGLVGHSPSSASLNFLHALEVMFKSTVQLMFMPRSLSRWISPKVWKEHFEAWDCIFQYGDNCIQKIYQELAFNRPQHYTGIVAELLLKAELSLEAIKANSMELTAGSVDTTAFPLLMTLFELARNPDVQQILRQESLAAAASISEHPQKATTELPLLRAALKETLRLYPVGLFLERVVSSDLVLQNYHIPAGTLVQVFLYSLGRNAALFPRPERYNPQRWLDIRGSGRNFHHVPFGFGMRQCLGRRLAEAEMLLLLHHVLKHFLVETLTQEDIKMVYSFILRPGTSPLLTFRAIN

Aromatase = biological target: T4, Aromatase (Homo sapiens, UniProt P11511); experiment: Inhibition of human placental CYP19
T4 sequence (P11511 whole entry): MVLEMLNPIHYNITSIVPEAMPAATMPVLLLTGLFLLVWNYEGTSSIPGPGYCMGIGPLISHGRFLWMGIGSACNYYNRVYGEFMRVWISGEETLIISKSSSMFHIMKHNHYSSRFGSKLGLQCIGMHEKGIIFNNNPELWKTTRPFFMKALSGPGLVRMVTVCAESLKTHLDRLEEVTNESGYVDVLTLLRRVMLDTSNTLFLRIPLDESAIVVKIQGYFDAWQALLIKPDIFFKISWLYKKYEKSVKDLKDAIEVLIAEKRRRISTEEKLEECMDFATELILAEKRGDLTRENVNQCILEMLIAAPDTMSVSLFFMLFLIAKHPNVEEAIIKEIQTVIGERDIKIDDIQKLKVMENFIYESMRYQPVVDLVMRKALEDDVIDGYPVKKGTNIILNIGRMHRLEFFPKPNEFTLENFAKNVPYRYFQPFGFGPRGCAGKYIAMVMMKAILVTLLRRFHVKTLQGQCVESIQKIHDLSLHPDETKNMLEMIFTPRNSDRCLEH
Summary of the method: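 Human placental microsomes with [1β-3H]androstenedione substrate at 500 nM, run in vitro. IC50 values are means of at least three tests; SD within 5%.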

Cytochrome P450 3A4 = Cytochrome P450 3A4 (Homo sapiens, UniProt P08684); experiment: Inhibition of recombinant CYP3A4 expressed in baculovirus-infected insect microsome; format: ADME
Chain of Cytochrome P450 3A4 (P08684 whole entry): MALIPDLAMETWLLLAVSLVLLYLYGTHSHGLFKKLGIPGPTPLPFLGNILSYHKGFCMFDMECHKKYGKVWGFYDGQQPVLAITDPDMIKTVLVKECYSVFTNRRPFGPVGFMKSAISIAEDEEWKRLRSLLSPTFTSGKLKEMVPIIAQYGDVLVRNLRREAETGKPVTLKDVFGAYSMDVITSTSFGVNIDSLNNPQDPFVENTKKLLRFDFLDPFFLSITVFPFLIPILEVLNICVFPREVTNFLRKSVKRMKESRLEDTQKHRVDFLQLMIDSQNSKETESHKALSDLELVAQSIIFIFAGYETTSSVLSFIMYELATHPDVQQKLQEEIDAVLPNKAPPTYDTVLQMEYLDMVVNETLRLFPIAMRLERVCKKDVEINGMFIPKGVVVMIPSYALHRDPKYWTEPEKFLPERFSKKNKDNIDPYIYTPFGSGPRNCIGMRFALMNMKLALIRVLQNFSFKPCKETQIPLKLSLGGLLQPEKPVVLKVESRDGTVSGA

Row | IC50 [1] | IC50 [2] | IC50 [3] | IC50 (Aromatase) | IC50 (Cytochrome P450 3A4) | SMILES
1 | 598 nM | 4740 nM | 273 nM | – | – | Fc1ccc(-c2ccc(Cc3ccncc3)cc2)cc1F
2 | – | 850 nM | 210 nM | 2.69 µM | – | Oc1ccc(-c2ccc(Cc3ccncc3)cc2)cc1F
3 | > 5000 nM | – | – | – | – | CC(=O)Nc1ccc(-c2ccc(Cc3ccncc3)cc2)cc1
4 | 1370 nM | – | – | – | – | CC(C)(C)OC(=O)Nc1ccc(-c2ccc(Cc3ccncc3)cc2)cc1
5 | 248 nM | 251 nM | 341 nM | 3.07 µM | 3210 nM | Oc1ccc(-c2ccc(Cc3ccncc3)cc2)cc1
6 | – | 902 nM | 367 nM | > 25 µM | – | Nc1ccc(-c2ccc(Cc3ccncc3)cc2)cc1N
7 | 760 nM | 469 nM | 231 nM | – | – | c1cc(Cc2ccc(-c3ccc4[nH]ccc4c3)cc2)ccn1
8 | 876 nM | 307 nM | 567 nM | – | – | CC(=O)Nc1cccc(-c2ccc(Cc3ccncc3)cc2)c1
9 | 408 nM | 522 nM | 406 nM | 24.5 µM | 2450 nM | Nc1ccc(-c2ccc(Cc3ccncc3)cc2)cc1
10 | 438 nM | 627 nM | 1130 nM | – | 1140 nM | Oc1ccc2cc(-c3ccc(Cc4ccncc4)cc3)ccc2c1
11 | 1790 nM | – | – | – | – | NC(=O)c1ccc(-c2ccc(Cc3ccncc3)cc2)cc1

More lines, now with the values behind:

Row | SMILES | IC50 [1] | IC50 [2] | IC50 [3] | IC50 (Aromatase) | IC50 (Cytochrome P450 3A4)
12 | COc1ccc2cc(-c3ccc(Cc4ccncc4)cc3)ccc2c1 | 2000 nM | – | – | – | –
13 | c1csc(-c2ccc(Cc3ccncc3)cc2)c1 | 647 nM | 422 nM | 796 nM | – | –
14 | CCC(c1ccc(-c2ccc(OC)cc2)cc1)c1cccnc1 (centres undefined) | > 5000 nM | – | – | – | –
15 | CC(C)(C(=O)c1cccnc1)c1cccnc1 [METYRAPONE] | > 10000 nM | – | – | – | –
16 | CCC(c1ccncc1)c1ccc(-c2ccc(OC)cc2)cc1 (centres undefined) | 1610 nM | – | – | – | –
17 | CCC(c1ccc(-c2ccc(OC)cc2)cc1)n1ccnc1 (centres undefined) | > 5000 nM | – | – | – | –
18 | CC(C)(C)OC(=O)Nc1ccc(-c2ccc(Cc3ccncc3)cc2)cc1F | > 10000 nM | – | – | – | –
19 | c1cc(Cc2ccc(-c3ccsc3)cc2)ccn1 | 647 nM | 415 nM | 331 nM | – | –
20 | Oc1ccc(-c2ccc(Cc3cccnc3)cc2)cc1 | 4040 nM | – | – | – | –
21 | COc1ccc(-c2ccc(Cc3ccncc3)cc2)cc1NC(=O)OC(C)(C)C | > 10000 nM | – | – | – | –
22 | COc1ccc(-c2ccc(Cc3ccncc3)cc2)cc1F | 3340 nM | – | – | – | –
23 | CC(C)(C)OC(=O)Nc1ccc(-c2ccc(Cc3ccncc3)cc2)cc1NC(=O)OC(C)(C)C | > 10000 nM | – | – | – | –
24 | Oc1ccc(-c2ccc(C(O)n3ccnc3)cc2)cc1 (centres undefined) | > 5000 nM | – | – | – | –

Source: ChEMBL document CHEMBL1212925, “Replacement of imidazolyl by pyridyl in biphenylmethylenes results in selective CYP17 and dual CYP17/CYP11B1 inhibitors for the treatment of prostate cancer” (J Med Chem, 2010)
